Laboratory results as given in ChEMBL document CHEMBL1125911, “Synthesis and biological activity of new HMG-CoA reductase inhibitors. 3. Lactones of 6-phenoxy-3,5-dihydroxyhexanoic acids” (J Med Chem, 1991).
Blank lines part the entries; values can stand above or below the compound they belong to.

What was measured:
Canis familiaris [1] = assay: Tested in vivo for hypocholesterolemic activity by measuring its ability to decrease serum LDL-cholesterol, after oral administration of 5 mg/kg per day for 14 days in male Beagle dogs.; format: functional, Canis lupus familiaris
Method in brief: (§1)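 Male beagle dogs (n = 4) given neat compound in gelatine capsules daily at 3:00 p.m.; controls received empty capsules. After an overnight fast, venous blood was drawn at 8:00 a.m. Serum lipoproteins were separated by ultracentrifugation (densities 1.006/1.063/1.21). LDL-cholesterol reported as % change versus control.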

Canis familiaris [2] = assay: Tested in vivo for hypocholesterolemic activity by measuring its ability to decrease serum LDL-cholesterol, after oral administration of 30 mg/kg per day for 14 days in male Beagle dogs.; format: functional, Canis lupus familiaris; method in brief: as §1
Sus scrofa [3] = species: Sus scrofa; assay: In vitro inhibition of Cu2+ catalyzed LDL oxidation at 10e-5 M conc.; format: functional
Method in brief: (§2)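 Porcine plasma LDL isolated by sequential ultracentrifugation (density 1.019-1.063 g/mL), dialysed against PBS pH 7.4, then diluted to 0.1 mg/mL protein. Preincubated 1 h at 37 °C under N2 with compound in ethanol. Oxidised with 5 μM Cu2+ for 2 h at 37 °C in air. Fluorescence read at ex 365/em 430 nm.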

Sus scrofa [4] = species: Sus scrofa; assay: Compound was tested for inhibition of Cu2+ catalyzed LDL oxidation and the potency relative to terbufucine was determined; format: functional; method in brief: as §2
Rattus norvegicus [5] = species: Rattus norvegicus; assay: In vitro inhibition of microsomal lipid peroxidation; format: functional
Method in brief: (§3)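 Rat liver microsomes in 50 mM Tris-HCl pH 7.4 with 100 mM KCl and 6.0 mM MgCl2, final protein 0.4 mg/mL. Peroxidation was started with ADP (2 mM)/FeCl3 (10 μM) plus an NADPH-regenerating system. Incubation 30 min at 37 °C with shaking. Thiobarbituric acid reactive substances were read at 535 nm.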

[6] = molecular target: T1, 3-hydroxy-3-methylglutaryl-coenzyme A reductase (Rattus norvegicus, UniProt P51639); assay: In vitro inhibition of HMG-CoA reductase in solubilized rat liver.
T1 sequence (P51639 whole entry): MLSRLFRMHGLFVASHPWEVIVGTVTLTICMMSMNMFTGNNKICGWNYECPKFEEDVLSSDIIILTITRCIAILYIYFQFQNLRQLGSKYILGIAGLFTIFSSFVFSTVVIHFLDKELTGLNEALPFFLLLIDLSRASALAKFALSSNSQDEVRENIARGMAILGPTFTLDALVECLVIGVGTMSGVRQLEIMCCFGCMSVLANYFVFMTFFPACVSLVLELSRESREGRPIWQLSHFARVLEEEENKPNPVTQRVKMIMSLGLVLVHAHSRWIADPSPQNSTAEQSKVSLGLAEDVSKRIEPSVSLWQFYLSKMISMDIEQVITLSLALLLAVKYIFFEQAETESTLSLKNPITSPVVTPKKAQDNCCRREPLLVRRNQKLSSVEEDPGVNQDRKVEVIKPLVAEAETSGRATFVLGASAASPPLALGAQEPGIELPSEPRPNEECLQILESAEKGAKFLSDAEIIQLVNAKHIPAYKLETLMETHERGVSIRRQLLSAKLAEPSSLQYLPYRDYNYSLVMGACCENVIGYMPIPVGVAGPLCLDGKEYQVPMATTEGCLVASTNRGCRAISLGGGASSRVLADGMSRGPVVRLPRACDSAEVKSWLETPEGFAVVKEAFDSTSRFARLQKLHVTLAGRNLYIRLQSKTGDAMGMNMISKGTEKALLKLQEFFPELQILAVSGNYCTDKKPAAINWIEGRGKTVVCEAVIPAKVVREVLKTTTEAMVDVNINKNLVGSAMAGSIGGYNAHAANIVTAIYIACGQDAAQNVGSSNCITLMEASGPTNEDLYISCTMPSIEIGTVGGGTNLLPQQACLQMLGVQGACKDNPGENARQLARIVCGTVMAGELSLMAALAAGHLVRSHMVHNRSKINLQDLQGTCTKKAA

Oryctolagus cuniculus [7] = assay: Tested in vivo for hypocholesterolemic activity by measuring its ability to decrease serum total cholesterol, after oral administration of 75 mg/kg body wt. per day in normolipidemic NZW rabbits; format: functional
Method in brief: (§4)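 NZW rabbits (n = 5 or 6) dosed orally daily for 10 days. Serum total cholesterol reported as % change versus control. For 20 mg/kg, that dose was given on days 11-20 after 10 mg/kg, with the value read on day 20. Error given as SEM.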

Oryctolagus cuniculus [8] = assay: Tested in vivo for hypocholesterolemic activity by measuring its ability to decrease serum total cholesterol, after oral administration of 10 mg/kg body wt. per day in normolipidemic NZW rabbits; format: functional; method in brief: as §4
Oryctolagus cuniculus [9] = assay: Tested in vivo for hypocholesterolemic activity by measuring its ability to decrease serum total cholesterol, after oral administration of 20 mg/kg body wt. per day in normolipidemic NZW rabbits; format: functional; method in brief: as §4
Rattus norvegicus [10] = assay: In vivo inhibition of hepatic cholesterol de novo synthesis in rat after oral administration of 5 mg/kg dose; format: functional
Canis familiaris [11] = assay: Tested in vivo for hypocholesterolemic activity by measuring its ability to decrease serum LDL-cholesterol, after oral administration of 10 mg/kg per day for 19 days in male Beagle dogs.
[12] = molecular target: T1, 3-hydroxy-3-methylglutaryl-coenzyme A reductase; assay: In vitro inhibition of solubilized HMG-CoA reductase in rat liver.
Oryctolagus cuniculus [13] = assay: Tested in vivo for hypocholesterolemic activity by measuring its ability to decrease serum total cholesterol, after oral administration of 75 mg/kg body wt. per day in normolipidemic NZW rabbits; More potent than compound 73; format: functional, organism-based; set-up: dose 75 mg/kg, route oral
Canis familiaris [14] = assay: Tested in vivo for hypocholesterolemic activity by measuring its ability to decrease serum LDL-cholesterol, after oral administration of 30 mg/kg per day for 21 days in male Beagle dogs.; format: functional, Canis lupus familiaris; method in brief: as §1
Rattus norvegicus [15] = species: Rattus norvegicus; assay: Potency relative to mevinolin was determined with respect to IC50. […]; format: functional
[16] = molecular target: T2, 3-hydroxy-3-methylglutaryl-coenzyme A reductase (Rattus norvegicus) (UniProt P51639); assay: (§5) Inhibition of HMG-CoA reductase compared to mevinolin.
T2 sequence (whole entry): T1 sequence (P51639 whole entry)
Method in brief: (§6)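 Solubilized, partially purified rat liver HMG-CoA reductase. IC50 from four or five inhibitor concentrations. Relative potency compared IC50 with mevinolin (set to 100), corrected for molecular weight.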

[17] = molecular target: T3, 3-hydroxy-3-methylglutaryl-coenzyme A reductase (Homo sapiens, UniProt P04035); assay: Inhibition of the incorporation of sodium [14C]acetate into cholesterol in HEP G2 cells.; format: functional, cell-based, HepG2
T3 sequence (P04035 whole entry): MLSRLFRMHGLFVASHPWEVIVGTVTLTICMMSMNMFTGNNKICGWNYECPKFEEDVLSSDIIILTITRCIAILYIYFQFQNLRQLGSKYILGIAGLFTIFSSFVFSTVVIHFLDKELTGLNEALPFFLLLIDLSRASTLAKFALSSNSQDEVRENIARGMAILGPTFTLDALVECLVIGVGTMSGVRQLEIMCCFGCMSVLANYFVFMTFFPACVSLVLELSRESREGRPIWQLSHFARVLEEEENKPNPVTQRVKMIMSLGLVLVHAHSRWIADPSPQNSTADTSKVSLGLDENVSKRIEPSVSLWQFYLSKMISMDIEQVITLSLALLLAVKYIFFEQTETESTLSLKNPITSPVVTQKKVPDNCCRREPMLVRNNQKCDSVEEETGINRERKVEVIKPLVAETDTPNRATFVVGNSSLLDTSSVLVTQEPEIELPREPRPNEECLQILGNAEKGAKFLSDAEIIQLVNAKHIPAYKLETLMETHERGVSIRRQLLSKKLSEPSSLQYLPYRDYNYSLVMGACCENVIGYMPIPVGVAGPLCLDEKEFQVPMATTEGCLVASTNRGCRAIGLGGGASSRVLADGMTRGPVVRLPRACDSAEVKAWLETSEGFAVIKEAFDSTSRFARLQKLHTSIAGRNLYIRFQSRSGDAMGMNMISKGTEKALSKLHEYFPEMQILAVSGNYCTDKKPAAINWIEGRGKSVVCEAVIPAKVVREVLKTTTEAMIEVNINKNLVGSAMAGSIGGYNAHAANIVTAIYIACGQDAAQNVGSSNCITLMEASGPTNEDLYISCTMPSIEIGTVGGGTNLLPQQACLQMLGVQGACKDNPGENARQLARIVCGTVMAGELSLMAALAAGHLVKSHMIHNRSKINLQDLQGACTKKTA

[18] = molecular target: T4, 3-hydroxy-3-methylglutaryl-coenzyme A reductase (Homo sapiens) (UniProt P04035); assay: as §5; format: functional; method in brief: as §6
T4 sequence (whole entry): T3 sequence (P04035 whole entry)

Oryctolagus cuniculus [19] = assay: Tested in vivo for hypocholesterolemic activity by measuring its ability to decrease serum total cholesterol, after oral administration of 75 mg/kg body wt. per day in normolipidemic NZW rabbits; Not significantly active; format: functional, organism-based; set-up: dose 75 mg/kg, route oral
Rattus norvegicus [20] = assay: Compound was tested for effect on body weight after oral administration of 100 mg/kg in male rats.; format: functional
Method in brief: (§7)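 Male HOE:WISKf (SPF 71) rats, initial body weight over 180 g, n = 10 per group, dosed once daily in the morning by gavage in polyethylene glycol 400 for 7 days; controls received vehicle. Fasted after last dose, bled retroorbitally 24 h later under mild ether. Liver and body weight recorded. Pooled group serum was ultracentrifuged into VLDL (<1.006), LDL (1.006-1.04) and HDL (1.04-1.21). Values are % change versus control.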

Rattus norvegicus [21] = assay: Compound was tested for effect on liver weight after oral administration of 100 mg/kg in male rats.; format: functional; method in brief: as §7
Rattus norvegicus [22] = assay: Compound was tested for effect on serum HDL after oral administration of 100 mg/kg in male rats; format: functional; method in brief: as §7
Rattus norvegicus [23] = assay: Compound was tested for effect on serum LDL after oral administration of 100 mg/kg in male rats; format: functional; method in brief: as §7
Rattus norvegicus [24] = assay: Compound was tested for effect on serum VLDL after oral administration of 100 mg/kg in male rats; format: functional; method in brief: as §7
Rattus norvegicus [25] = species: Rattus norvegicus; assay: In vitro inhibition of microsomal lipid peroxidation at 10e-5 M concentration; format: functional; method in brief: as §3
Rattus norvegicus [26] = species: Rattus norvegicus; assay: Compound was tested for inhibition of microsomal lipid peroxidation and the potency relative to terbufucine was determined; format: functional; method in brief: as §3
Canis familiaris [27] = assay: Tested in vivo for hypocholesterolemic activity by measuring its ability to decrease serum LDL-cholesterol, after oral administration of 10 mg/kg per day for 14 days in male Beagle dogs.; format: functional, Canis lupus familiaris; method in brief: as §1
Canis familiaris [28] = assay: Tested in vivo for hypocholesterolemic activity by measuring its ability to decrease serum LDL-cholesterol, after oral administration of 25 mg/kg per day for 14 days in male Beagle dogs.; format: functional, Canis lupus familiaris; method in brief: as §1
Oryctolagus cuniculus [29] = assay: Tested in vivo for hypocholesterolemic activity by measuring its ability to decrease serum total cholesterol, after oral administration of 75 mg/kg body wt. per day in normolipidemic NZW rabbits; Very potent; format: functional, organism-based; set-up: dose 75 mg/kg, route oral

IC50 (Rattus norvegicus [5]): > 10000 nM
SMILES: CC(C)c1cc(Sc2ccc(F)cc2)cc(-c2ccc(F)cc2)c1OCC1C[C@@H](O)CC(=O)O1 (stereo partly drawn)
Change (Canis familiaris [1]): -9% | Change (Canis familiaris [2]): -21% | inhibition at 10 µM (Sus scrofa [3]): 23% | Relative potency (Sus scrofa [4]): <0.1

IC50 [6]: 50 nM
SMILES: O=C([O-])C[C@H](O)CC(O)COc1c(Cl)cc(Cl)cc1C(c1ccc(F)cc1)c1ccc(F)cc1.[Na+] (stereo in doubt; 11b)
Change (Oryctolagus cuniculus [7]): -25%

SMILES: CC[C@H](C)C(=O)O[C@H]1C[C@@H](C)C=C2C=C[C@H](C)[C@H](CC[C@@H]3C[C@@H](O)CC(=O)O3)[C@H]21 [LOVASTATIN]
Change (Oryctolagus cuniculus [8]): -25% | Change (Oryctolagus cuniculus [9]): -27% | Cholesterol (Rattus norvegicus [10]): 14% | Change (Canis familiaris [11]): -20%

IC50 [12]: 1 nM | IC50 (Oryctolagus cuniculus [13]): More potent than compound 73
SMILES: CC(C)c1nc(C(C)(C)C)cc(-c2ccc(F)cc2)c1/C=C/[C@@H](O)C[C@@H](O)CC(=O)[O-].[Na+]

SMILES: CC(C)c1cc(-c2ccc(F)cc2)cc(-c2ccc(F)cc2)c1OCC1C[C@@H](O)CC(=O)O1 (stereo partly drawn)
Change (Canis familiaris [14]): 3% | Change (Oryctolagus cuniculus [8]): -28% | Change (Oryctolagus cuniculus [9]): -34% | Cholesterol (Rattus norvegicus [10]): 84.5% | Relative potency (Rattus norvegicus [15]): 18

IC50 [6]: 400 nM | Relative potency [16]: 2 | IC50 [17]: > 500 nM | Relative potency [18]: < 10 | IC50 (Oryctolagus cuniculus [19]): Not Active
SMILES: CC(C)c1cc(C(C)(C)C)cc(-c2ccc(F)cc2)c1OCC(O)C[C@@H](O)CC(=O)[O-].[Na+] (stereo partly drawn)

IC50 [6]: 10 nM | Relative potency [16]: 37 | IC50 [17]: > 1000 nM | Relative potency [18]: < 5
SMILES: CC(C)c1cc(SC(C)(C)Sc2cc(-c3ccc(F)cc3)c(OC[C@H](O)C[C@@H](O)CC(=O)[O-])c(C(C)C)c2)cc(-c2ccc(F)cc2)c1OC[C@H](O)C[C@@H](O)CC(=O)[O-].[Na+].[Na+]
Change (Rattus norvegicus [20]): 5% | Change (Rattus norvegicus [21]): -1% | Change (Rattus norvegicus [22]): 9% | Change (Rattus norvegicus [23]): -52% | Change (Rattus norvegicus [24]): -23% | inhibition (Rattus norvegicus [25]): < 10% | Relative potency (Rattus norvegicus [26]): < 0.1

SMILES: CC(C)c1cc(-c2ccc(F)cc2)c(OCC(O)C[C@@H](O)CC(=O)[O-])c(C(C)C)c1.[Na+] (stereo partly drawn)
Change (Canis familiaris [27]): -10% | Change (Canis familiaris [28]): -21% | IC50 [6]: 2.7 nM | Relative potency [16]: 300 | IC50 [17]: 30 nM | Relative potency [18]: 150 | Change (Oryctolagus cuniculus [8]): -32% | Change (Oryctolagus cuniculus [9]): -37% | IC50 (Oryctolagus cuniculus [29]): Very potent
